Values joined by “and” are separate entries in the source; they are usually repeats but may differ in a detail not shown here. Equal values may be shown once.
Tested on: U2OS
Assay: Multiplex assay against U2OS
Type: toxicity, cell-based
Conditions: human
Method in brief: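 With compound added, live cells were imaged on a CQ1 microscope at 37°C and 5% CO2; staining with Hoechst33342, BioTracker Green Microtubule Cytoskeleton Dye, MitoTracker Red and Annexin V Alexa Fluor 680 had been done at seeding. The CellPathfinder machine-learning gating scheme split cells into Hoechst high-intensity objects or normal cells, normal cells into healthy, pyknosed or fragmented nuclei, and pyknosed cells into mitotic or apoptotic. The tubulin, mitochondrial-mass and membrane-permeability phenotypes are per cents of healthy-nucleus cells.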

[1] = 12 h, 1 µM, compound concentration 1 uM, replicate 1
[2] = 12 h, 1 µM, compound concentration 1 uM, replicate 2
[3] = 24 h, 1 µM, compound concentration 1 uM, replicate 1
[4] = 24 h, 1 µM, compound concentration 1 uM, replicate 2
[5] = 12 h, 10 µM, compound concentration 10 uM, replicate 1
[6] = 12 h, 10 µM, compound concentration 10 uM, replicate 2
[7] = 24 h, 10 µM, compound concentration 10 uM, replicate 1
[8] = 24 h, 10 µM, compound concentration 10 uM, replicate 2
[9] = 48 h, 1 µM, compound concentration 1 uM, replicate 1
[10] = 48 h, 1 µM, compound concentration 1 uM, replicate 2
[11] = 48 h, 10 µM, compound concentration 10 uM, replicate 1
[12] = 48 h, 10 µM, compound concentration 10 uM, replicate 2

With `CN1CCN(Cc2cc(NC(=O)c3ccc4c(c3)CN(c3ccccc3)CC4)cc(C(F)(F)F)c2)CC1` the “Population Apoptotic (%)” value [1] was 35% and 75%, the “Population Healthy Nuclei (%)” value [1] was 63% and 89% and the “Population Hoechst High Intensity Objects (%)” value [1] was 2%. For the same compound, the “Population Membrane Permeable-Phenotype (%)” value [1] was 28% and 46%, the “Population Mitotic Cells (%)” value [1] was 64% and 25% and the “Population Normal (%)” value [1] was 97%. For the same compound, the “Population Tubulin-Different-Phenotype (%)” value [1] was 98% and 42%, the “Total Cell Count” value [1] was 228 and 171 and the “Population Fragmented Nuclei (%)” value [2] was 28% and 15%. For the same compound, the “Population Healthy Nuclei (%)” value [2] was 52% and 80%, the “Population Hoechst High Intensity Objects (%)” value [2] was 5% and 15% and the “Population Membrane Permeable-Phenotype (%)” value [2] was 47% and 37%. The “Population Mitotic Cells (%)” value [2] was 65% and 100%, the “Population Normal (%)” value [2] was 94% and 84% and the “Population Pyknosed Nuclei (%)” value [2] was 19%. The “Population Tubulin-Different-Phenotype (%)” value [2] was 100% and 48%, the “Total Cell Count” value [2] was 128 and 83 and the “Population Apoptotic (%)” value [3] was 39% and 22%. The “Population Fragmented Nuclei (%)” value [3] was 14% and 7%, the “Population Healthy Nuclei (%)” value [3] was 46% and 88% and the “Population Hoechst High Intensity Objects (%)” value [3] was 10% and 3%. The “Population Membrane Permeable-Phenotype (%)” value [3] was 33% and 28%, the “Population Mitotic Cells (%)” value [3] was 60% and 77% and the “Population Normal (%)” value [3] was 89% and 96%. For the same compound, the “Total Cell Count” value [3] was 255 and 239, the “Population Fragmented Nuclei (%)” value [4] was 19% and 9% and the “Population Healthy Nuclei (%)” value [4] was 45% and 80%. For the same compound, the “Population Hoechst High Intensity Objects (%)” value [4] was 13% and 11%, the “Population Membrane Permeable-Phenotype (%)” value [4] was 36% and 35% and the “Population Mitotic Cells (%)” value [4] was 44% and 87%. The “Population Normal (%)” value [4] was 86% and 88% and the “Total Cell Count” value [4] was 144 and 92.

`COc1cc(Nc2nccc(-c3cnn4nc(OC)ccc34)n2)cc(C(F)(F)F)c1` was tested, and the “Population Apoptotic (%)” value [1] was 27%, the “Population Fragmented Nuclei (%)” value [1] was 12% and the “Population Healthy Nuclei (%)” value [1] was 74%. For the same compound, the “Population Hoechst High Intensity Objects (%)” value [1] was 7%, the “Population Membrane Permeable-Phenotype (%)” value [1] was 6% and the “Population Mitochondria Different-Phenotype (%)” value [1] was 12%. For the same compound, the “Population Mitotic Cells (%)” value [1] was 72%, the “Population Normal (%)” value [1] was 92% and the “Population Pyknosed Nuclei (%)” value [1] was 12%. The “Population Tubulin-Different-Phenotype (%)” value [1] was 9%, the “Total Cell Count” value [1] was 189 and the “Population Apoptotic (%)” value [2] was 50%. For the same compound, the “Population Fragmented Nuclei (%)” value [2] was 8%, the “Population Healthy Nuclei (%)” value [2] was 86% and the “Population Hoechst High Intensity Objects (%)” value [2] was 3%. For the same compound, the “Population Membrane Permeable-Phenotype (%)” value [2] was 2%, the “Population Mitochondria Different-Phenotype (%)” value [2] was 16% and the “Population Mitotic Cells (%)” value [2] was 50%. For the same compound, the “Population Normal (%)” value [2] was 96%, the “Population Pyknosed Nuclei (%)” value [2] was 5% and the “Population Tubulin-Different-Phenotype (%)” value [2] was 16%. For the same compound, the “Total Cell Count” value [2] was 44, the “Population Apoptotic (%)” value [5] was 60% and the “Population Fragmented Nuclei (%)” value [5] was 32%. For the same compound, the “Population Healthy Nuclei (%)” value [5] was 55%, the “Population Hoechst High Intensity Objects (%)” value [5] was 15% and the “Population Membrane Permeable-Phenotype (%)” value [5] was 7%. The “Population Mitochondria Different-Phenotype (%)” value [5] was 46%, the “Population Mitotic Cells (%)” value [5] was 39% and the “Population Normal (%)” value [5] was 84%. For the same compound, the “Population Pyknosed Nuclei (%)” value [5] was 11%, the “Population Tubulin-Different-Phenotype (%)” value [5] was 27% and the “Total Cell Count” value [5] was 192. For the same compound, the “Population Apoptotic (%)” value [6] was 33%, the “Population Fragmented Nuclei (%)” value [6] was 27% and the “Population Healthy Nuclei (%)” value [6] was 61%. The “Population Hoechst High Intensity Objects (%)” value [6] was 34%, the “Population Membrane Permeable-Phenotype (%)” value [6] was 3% and the “Population Mitochondria Different-Phenotype (%)” value [6] was 6%. The “Population Mitotic Cells (%)” value [6] was 66%, the “Population Normal (%)” value [6] was 65% and the “Population Tubulin-Different-Phenotype (%)” value [6] was 15%. For the same compound, the “Total Cell Count” value [6] was 82, the “Population Apoptotic (%)” value [3] was 24% and the “Population Fragmented Nuclei (%)” value [3] was 14%. For the same compound, the “Population Healthy Nuclei (%)” value [3] was 61%, the “Population Hoechst High Intensity Objects (%)” value [3] was 6% and the “Population Membrane Permeable-Phenotype (%)” value [3] was 7%. For the same compound, the “Population Mitochondria Different-Phenotype (%)” value [3] was 20%, the “Population Mitotic Cells (%)” value [3] was 75% and the “Population Normal (%)” value [3] was 93%. The “Population Pyknosed Nuclei (%)” value [3] was 24%, the “Population Tubulin-Different-Phenotype (%)” value [3] was 16% and the “Total Cell Count” value [3] was 214. The “Population Apoptotic (%)” value [4] was 45%, the “Population Fragmented Nuclei (%)” value [4] was 10% and the “Population Healthy Nuclei (%)” value [4] was 77%. The “Population Hoechst High Intensity Objects (%)” value [4] was 2%, the “Population Membrane Permeable-Phenotype (%)” value [4] was 4% and the “Population Mitochondria Different-Phenotype (%)” value [4] was 10%. For the same compound, the “Population Mitotic Cells (%)” value [4] was 54%, the “Population Normal (%)” value [4] was 97% and the “Population Pyknosed Nuclei (%)” value [4] was 12%. For the same compound, the “Population Tubulin-Different-Phenotype (%)” value [4] was 19%, the “Total Cell Count” value [4] was 43 and the “Population Apoptotic (%)” value [7] was 65%. For the same compound, the “Population Fragmented Nuclei (%)” value [7] was 36%, the “Population Healthy Nuclei (%)” value [7] was 50% and the “Population Hoechst High Intensity Objects (%)” value [7] was 18%. The “Population Membrane Permeable-Phenotype (%)” value [7] was 2%, the “Population Mitochondria Different-Phenotype (%)” value [7] was 47% and the “Population Mitotic Cells (%)” value [7] was 34%. The “Population Normal (%)” value [7] was 81%, the “Population Pyknosed Nuclei (%)” value [7] was 13% and the “Population Tubulin-Different-Phenotype (%)” value [7] was 15%. The “Total Cell Count” value [7] was 197, the “Population Apoptotic (%)” value [8] was 50% and the “Population Fragmented Nuclei (%)” value [8] was 26%. For the same compound, the “Population Healthy Nuclei (%)” value [8] was 56%, the “Population Hoechst High Intensity Objects (%)” value [8] was 29% and the “Population Membrane Permeable-Phenotype (%)” value [8] was 0%. The “Population Mitochondria Different-Phenotype (%)” value [8] was 23%, the “Population Mitotic Cells (%)” value [8] was 50% and the “Population Normal (%)” value [8] was 70%. The “Population Pyknosed Nuclei (%)” value [8] was 17%, the “Population Tubulin-Different-Phenotype (%)” value [8] was 11% and the “Total Cell Count” value [8] was 90. The “Population Apoptotic (%)” value [9] was 53%, the “Population Fragmented Nuclei (%)” value [9] was 16% and the “Population Healthy Nuclei (%)” value [9] was 54%. The “Population Hoechst High Intensity Objects (%)” value [9] was 4%, the “Population Membrane Permeable-Phenotype (%)” value [9] was 6% and the “Population Mitochondria Different-Phenotype (%)” value [9] was 34%. For the same compound, the “Population Mitotic Cells (%)” value [9] was 46%, the “Population Normal (%)” value [9] was 95% and the “Population Pyknosed Nuclei (%)” value [9] was 28%. The “Population Tubulin-Different-Phenotype (%)” value [9] was 15%, the “Total Cell Count” value [9] was 257 and the “Population Apoptotic (%)” value [10] was 55%. The “Population Fragmented Nuclei (%)” value [10] was 11%, the “Population Healthy Nuclei (%)” value [10] was 81% and the “Population Hoechst High Intensity Objects (%)” value [10] was 7%. For the same compound, the “Population Membrane Permeable-Phenotype (%)” value [10] was 15%, the “Population Mitochondria Different-Phenotype (%)” value [10] was 17% and the “Population Mitotic Cells (%)” value [10] was 44%. For the same compound, the “Population Normal (%)” value [10] was 92%, the “Population Pyknosed Nuclei (%)” value [10] was 7% and the “Population Tubulin-Different-Phenotype (%)” value [10] was 20%. The “Total Cell Count” value [10] was 55, the “Population Apoptotic (%)” value [11] was 62% and the “Population Fragmented Nuclei (%)” value [11] was 45%. For the same compound, the “Population Healthy Nuclei (%)” value [11] was 33%, the “Population Hoechst High Intensity Objects (%)” value [11] was 20% and the “Population Membrane Permeable-Phenotype (%)” value [11] was 14%. For the same compound, the “Population Mitochondria Different-Phenotype (%)” value [11] was 36%, the “Population Mitotic Cells (%)” value [11] was 37% and the “Population Normal (%)” value [11] was 79%. For the same compound, the “Population Pyknosed Nuclei (%)” value [11] was 21%, the “Population Tubulin-Different-Phenotype (%)” value [11] was 21% and the “Total Cell Count” value [11] was 200. The “Population Apoptotic (%)” value [12] was 69%, the “Population Fragmented Nuclei (%)” value [12] was 26% and the “Population Healthy Nuclei (%)” value [12] was 48%. For the same compound, the “Population Hoechst High Intensity Objects (%)” value [12] was 27%, the “Population Membrane Permeable-Phenotype (%)” value [12] was 8% and the “Population Mitochondria Different-Phenotype (%)” value [12] was 25%. The “Population Mitotic Cells (%)” value [12] was 30%, the “Population Normal (%)” value [12] was 72% and the “Population Pyknosed Nuclei (%)” value [12] was 26%. For the same compound, the “Population Tubulin-Different-Phenotype (%)” value [12] was 20% and the “Total Cell Count” value [12] was 127.
